Test results from ChEMBL document CHEMBL4251674, “Bioactivity-Based Molecular Networking for the Discovery of Drug Leads in Natural Product Bioassay-Guided Fractionation” (J Nat Prod, 2018).
Activity calls are given as the source filed them. The rule behind the calls is not given here.

Tested on: not listed separately
Assay: Selectivity index, ratio of CC50 for African green monkey Vero cells to EC50 for Chikungunya virus 899 infected in African green monkey Vero cells
Type: toxicity
Settings: read-out: Selectivity Index
In short: (§1)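 Cell-based CHIKV replication assay in Vero cells. EC50 is the concentration that reduces CHIKV replication by 50%. CC50 is the concentration that reduces natural growth of the host cells by 50%. […]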

| SMILES | selectivity ratio |
| --- | --- |
| CCCCC/C=C/C=C\C(=O)O[C@@H]1[C@@H](C)[C@]2(O)[C@@H]3C=C(C)C(=O)[C@H]3CC(CO)=C[C@H]2[C@@H]2C(C)(C)[C@]12OC(=O)C(C)C | 6 |
| CCC/C=C/C=C\C(=O)O[C@@H]1[C@@H](C)[C@]2(O)[C@@H]3C=C(C)C(=O)[C@H]3CC(CO)=C[C@H]2[C@@H]2C(C)(C)[C@]12OC(=O)C(C)C | 41 |
| CCC/C=C/C=C/C=C\C(=O)O[C@@H]1[C@@H](C)[C@]2(O)[C@@H]3C=C(C)C(=O)[C@H]3CC(CO)=C[C@H]2[C@@H]2C(C)(C)[C@]12OC(=O)C(C)C | 34 |
| CC/C=C\C/C=C/C=C\C(=O)O[C@@H]1[C@@H](C)[C@]2(O)[C@@H]3C=C(C)C(=O)[C@H]3CC(CO)=C[C@H]2[C@@H]2C(C)(C)[C@]12OC(=O)C(C)C | 4 |

Tested on: Chikungunya virus
Assay: Antiviral activity against Chikungunya virus 899 infected in African green monkey Vero cells assessed as inhibition of virus-induced cytopathic effect after 6 to 7 days by MTS assay
Type: functional, organism-based
Settings: not given
In short: as §1

| SMILES | inhibition |
| --- | --- |
| CC(=O)O[C@H]1[C@@H](OC(C)=O)C(C)(C)/C=C/[C@@](C)(O)C(=O)[C@@]2(O)C[C@@](C)(OC(C)=O)[C@H](OC(C)=O)[C@@H]2[C@H]2OC(=O)CC[C@@]2(OCC(C)C)[C@@H]1OCC(C)C | inactive |
| C=C1[C@H](OC(=O)c2ccccc2)[C@@H](OC(C)=O)[C@@H](OC(C)=O)C(C)(C)/C=C/[C@H](C)C(=O)[C@@]2(O)C[C@@](C)(OC(C)=O)[C@H](O)[C@@H]2[C@H]1OC(=O)c1ccccc1 | inactive |
| C=C1[C@H](OCC(C)C)[C@@H](OC(C)=O)[C@@H](OC(C)=O)C(C)(C)/C=C/[C@H](C)C(=O)[C@@]2(O)C[C@@](C)(OC(C)=O)[C@H](OC(=O)c3ccccc3)[C@@H]2[C@H]1OCC(C)C | inactive |
| C=C1[C@H](OCC(C)C)[C@@H](OC(C)=O)[C@@H](OC(=O)c2cccnc2)C(C)(C)/C=C/[C@H](C)C(=O)[C@@]2(OC(C)=O)C[C@@](C)(OC(=O)c3cccnc3)[C@H](OC(C)=O)[C@@H]2[C@H]1OC(C)=O | inactive |
| C=C1[C@H](OC(=O)c2ccccc2)[C@@H](OC(C)=O)[C@@H](OC(=O)c2cccnc2)C(C)(C)/C=C/[C@H](C)C(=O)[C@@]2(O)C[C@@](C)(OC(=O)c3cccnc3)[C@H](OC(C)=O)[C@@H]2[C@H]1OC(C)=O | inactive |
| C=C1[C@H](OC(=O)c2ccccc2)[C@@H](OC(C)=O)[C@@H](OC(C)=O)C(C)(C)/C=C/[C@H](C)C(=O)[C@@]2(O)C[C@H](C)[C@H](OC(C)=O)[C@@H]2[C@H]1OCC(C)C | inactive |
| C=C1[C@H](OC(=O)c2ccccc2)[C@@H](OC(C)=O)[C@@H](OC(=O)c2cccnc2)C(C)(C)/C=C/[C@H](C)C(=O)[C@@]2(OC(C)=O)C[C@@](C)(OC(=O)c3cccnc3)[C@H](OC(C)=O)[C@@H]2[C@H]1OC(C)=O | inactive |
| C=C1[C@H](OC(=O)c2ccccc2)[C@@H](OC(C)=O)[C@@H](OC(=O)c2cccnc2)C(C)(C)/C=C/[C@H](C)C(=O)[C@@]2(O)C[C@@](C)(OC(=O)c3cccnc3)[C@H](OC(C)=O)[C@@H]2[C@H]1OCC(C)C | inactive |
| C=C1[C@H](OC(=O)c2ccccc2)[C@@H](O)[C@@H](OC(C)=O)C(C)(C)/C=C/[C@H](C)C(=O)[C@@]2(O)C[C@@](C)(OC(C)=O)[C@H](O)[C@@H]2[C@H]1OC(=O)c1ccccc1 | inactive |
| C=C1[C@H](OC(=O)c2ccccc2)[C@@H](OC(C)=O)[C@@H](OC(C)=O)C(C)(C)/C=C/[C@H](C)C(=O)[C@@]2(O)C[C@@](C)(OC(C)=O)[C@H](OC(C)=O)[C@@H]2[C@H]1OCC(C)C | inactive |
| CC(=O)O[C@H]1[C@@H](OC(C)=O)C(C)(C)/C=C/[C@@](C)(O)C(=O)[C@@]2(OC(C)=O)C[C@@](C)(OC(C)=O)[C@H](OC(C)=O)[C@@H]2[C@H]2OC(=O)CC[C@@]2(OC(C)=O)[C@@H]1OCC(C)C | inactive |
| C=C1[C@H](O)[C@H]2[C@@H](OC(=O)c3ccccc3)[C@](C)(O)C[C@]2(O)C(=O)[C@@H](C)/C=C/C(C)(C)[C@H](OC(C)=O)[C@H](OC(C)=O)[C@H]1OC(=O)c1ccccc1 | inactive |
| C=C1[C@H](OCC(C)C)[C@@H](OC(C)=O)[C@@H](OC(C)=O)C(C)(C)/C=C/[C@H](C)C(=O)[C@@]2(O)C[C@@](C)(OC(C)=O)[C@H](OC(=O)COC(=O)c3ccccc3)[C@@H]2[C@H]1OC(C)=O | inactive |
| C=C1[C@H](OC(=O)c2ccccc2)[C@@H](OC(C)=O)[C@@H](OC(C)=O)C(C)(C)/C=C/[C@H](C)C(=O)[C@@]2(O)C[C@@](C)(OC(C)=O)[C@H](O)[C@@H]2[C@H]1OCC(C)C | inactive |
| C=C1[C@H](OC(=O)c2ccccc2)[C@@H](OC(C)=O)[C@@H](OC(C)=O)C(C)(C)/C=C/[C@H](C)C(=O)[C@@]2(O)C[C@@](C)(O)[C@H](OC(C)=O)[C@@H]2[C@H]1OCC(C)C | inactive |
| CC(=O)O[C@H]1[C@@H](OC(C)=O)C(C)(C)/C=C/[C@@](C)(O)C(=O)[C@@]2(O)C[C@@](C)(OC(C)=O)[C@H](OC(C)=O)[C@@H]2[C@H]2OC(=O)CC[C@@]2(OC(C)=O)[C@@H]1OCC(C)C | inactive |
| C=C1[C@H](OC(=O)c2ccccc2)[C@@H](OC(C)=O)[C@@H](OC(C)=O)C(C)(C)/C=C/[C@H](C)C(=O)[C@@]2(O)C[C@@](C)(OC(C)=O)[C@H](OCC(C)C)[C@@H]2[C@H]1OCC(C)C | inactive |
| CC(=O)O[C@H]1[C@@H](OC(C)=O)C(C)(C)/C=C/[C@H](C)C(=O)[C@@]2(OC(C)=O)C[C@@](C)(OC(C)=O)[C@H](O)[C@@H]2[C@H]2OC(=O)CC[C@@]2(OC(C)=O)[C@@H]1OCC(C)C | inactive |

Same assay, conditions: Chikungunya virus, 899, Vero

| SMILES | EC50 [nM] |
| --- | --- |
| CCCCC/C=C/C=C\C(=O)O[C@@H]1[C@@H](C)[C@]2(O)[C@@H]3C=C(C)C(=O)[C@H]3CC(CO)=C[C@H]2[C@@H]2C(C)(C)[C@]12OC(=O)C(C)C | 900 |
| CCC/C=C/C=C\C(=O)O[C@@H]1[C@@H](C)[C@]2(O)[C@@H]3C=C(C)C(=O)[C@H]3CC(CO)=C[C@H]2[C@@H]2C(C)(C)[C@]12OC(=O)C(C)C | 600 |
| CCC/C=C/C=C/C=C\C(=O)O[C@@H]1[C@@H](C)[C@]2(O)[C@@H]3C=C(C)C(=O)[C@H]3CC(CO)=C[C@H]2[C@@H]2C(C)(C)[C@]12OC(=O)C(C)C | 400 |
| CC/C=C\C/C=C/C=C\C(=O)O[C@@H]1[C@@H](C)[C@]2(O)[C@@H]3C=C(C)C(=O)[C@H]3CC(CO)=C[C@H]2[C@@H]2C(C)(C)[C@]12OC(=O)C(C)C | 12600 |
